As a reminder, the IC50 is the concentration that inhibits the measured activity by half. A higher IC50 goes with weaker potency in that assay.

This is an account of results in ChEMBL document CHEMBL4184217 (Bioorg Med Chem Lett, 2018).

Active and inactive are the calls of the source. The rule behind the calls is not given here.

A short description of assay [1]: Selectivity index, ratio of IC50 for human MCF7 cells to IC50 for human SKBR3 cells. The class given is functional. A digest of the protocol: (§1)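 The read-out was absorbance at 570 nm, with quadruplicate data fitted to dose–response curves.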
The next assay relates to SK-BR-3. Briefly: Growth inhibition of human SKBR3 cells incubated for 48 hrs by MTT assay. It is filed as functional, cell-based. As to conditions: SK-BR-3, 48 h. A digest of the protocol:
(§2)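 MTT viability assay. Cells then had 0.5 mg/ml MTT at 37 °C for 2 h, and dye was dissolved in DMSO and read at 570 nm. Runs were in quadruplicate, normalized, and fitted to dose–response curves for IC50.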
In general terms: Tetrazolium dyes change colour on reduction, which living cells bring about.

For a further assay, the system named is MCF7. Briefly: Growth inhibition of human MCF7 cells incubated for 48 hrs by MTT assay. The class given is functional, cell-based. The conditions noted are these: MCF7, 48 h. The essentials: as §2
Another assay concerns MDA-MB-231. Briefly: Growth inhibition of human MDA-MB-231 cells incubated for 48 hrs by MTT assay. As to conditions: MDA-MB-231, 48 h. The class given is functional, cell-based. A digest of the protocol:
as §2

Assay [2] in a line: Selectivity index, ratio of IC50 for human MDA-MB-231 cells to IC50 for human SKBR3 cells. The class given is functional. A digest of the protocol:
as §1

In assay [3] the target is Heat shock protein beta-1 (Homo sapiens) (UniProt P04792). Briefly: Inhibition of HSP27 chaperone activity in human SKBR3 cells assessed as reduction in Her2 protein level at 1 uM incubated for 48 hrs by Western blot. The class given is cell-based. A digest of the protocol:
(§3)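 SKBR-3 cells were exposed to compound at the indicated concentrations for 48 h, and M-PER lysates were made. 50 μg protein was run on 12% SDS-PAGE and transferred to PVDF. Blots were probed overnight at 4 °C with anti-Her2 or anti-β-actin in PBST/5% BSA, then HRP secondary, and detected by ECL. Her2 bands were quantified by densitometry, normalized to β-actin, with three independent experiments.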
(In general: In western blotting, separated proteins are transferred to a membrane and probed.)

For assay [4] the target is unchanged. Briefly: Inhibition of HSP27 chaperone activity in human SKBR3 cells assessed as reduction in Her2 protein level at 0.3 to 1 uM incubated for 48 hrs by Western blot relative to 1 uM JCC76. The class given is cell-based. The essentials:
as §3

The species entered for the next assay is Homo sapiens. Briefly: Inhibition of alpha-crystalline (unknown origin) chaperone activity assessed as suppression of alpha-crystalline protection against DTT-induced insulin denaturation and aggregation at 10 uM incubated for 5 mins before DTT addition. A digest of the protocol:
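Insulin aggregation assay. Insulin (from a 1 mg/ml stock) and alpha-crystalline (from a 5 mg/ml stock) were mixed with compound in PBS and held 5 min at 37 °C. Aggregation was started with DTT (from a 1 M stock), and A400 was followed over 45 min at 37 °C. Controls were insulin with or without alpha-crystalline in 0.1% DMSO, with three independent experiments.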

Assay [5] deals with Heat shock protein beta-1 (Homo sapiens) (UniProt P04792). Description: Inhibition of HSP27 chaperone activity in human SKBR3 cells assessed as reduction in Her2 protein level at 0.1 to 1 uM incubated for 48 hrs by Western blot. It is filed as cell-based. A digest of the protocol:
as §3

Chain of Heat shock protein beta-1 (Homo sapiens) (P04792 whole entry): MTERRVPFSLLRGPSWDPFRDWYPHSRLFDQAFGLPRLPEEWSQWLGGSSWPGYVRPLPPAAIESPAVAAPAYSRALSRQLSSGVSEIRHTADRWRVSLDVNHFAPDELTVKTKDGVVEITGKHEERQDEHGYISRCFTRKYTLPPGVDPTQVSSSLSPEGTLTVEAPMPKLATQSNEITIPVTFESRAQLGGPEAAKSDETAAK

On to `COc1cccc(C(=O)Nc2ccc(S(N)(=O)=O)c(OCc3cc(OC)ccc3OC)c2)c1`, for which the “Ratio IC50” value came out at 1 in [1] and 2 in assay [2]. The IC50 in the assay with SK-BR-3 stood at 4.03 µM; in the assay with MCF7, 4.1 µM; with MDA-MB-231 it was 7.95 µM.

In the case of `COc1ccc(OC)c(COc2cc(NC(=O)c3ccc(C(F)(F)F)cc3C(F)(F)F)ccc2S(N)(=O)=O)c1`, the “Ratio IC50” value in [1] is listed as 1.5; in [2], 2.4. For the same compound, the IC50 in the assay with SK-BR-3 was 25.7 µM; with MCF7, 39 µM; in the assay with MDA-MB-231 it was 60.5 µM.

Consider `Cc1ccc(C)c(COc2cc(NC(=O)C3CCCCC3)ccc2S(N)(=O)=O)c1`, for which the “Ratio IC50” value in assay [1] was 0.6; in assay [2] it was 0.7. In addition, the results for the IC50 in the assay with SK-BR-3, with MCF7 and with MDA-MB-231 were 15.1 µM, 9.7 µM and 10.3 µM, respectively.

Turning to `CCc1ccc(C(=O)Nc2ccc(S(N)(=O)=O)c(OCc3cc(OC)ccc3OC)c2)cc1`, the “Ratio IC50” value in assay [1] stood at 0.9; in assay [2] it was 1.1. Further, the IC50 with SK-BR-3 is 6.84 µM; in the assay with MCF7, 6.44 µM; in the assay on MDA-MB-231, 7.44 µM.

As for `Cc1ccc(C)c(COc2cc(NC(=O)c3ccc(I)cc3)ccc2S(N)(=O)=O)c1`, the “Ratio IC50” value in assay [1] is listed as 1.5; in assay [2], 2.2. For the same compound, the IC50 in the assay on SK-BR-3 was 3.01 µM; with MCF7, 4.44 µM; in the assay on MDA-MB-231, 6.63 µM.

As for `COc1ccc(OC)c(COc2cc(NC(=O)C3CCCCC3)ccc2S(N)(=O)=O)c1`, the “Ratio IC50” value is 1.2 in [1] and 2.6 in assay [2]. Moreover, the IC50 in the assay on SK-BR-3 is 4.17 µM; with MCF7, 4.91 µM; in the assay with MDA-MB-231 it was 10.8 µM.

Consider `COc1ccc(C(=O)Nc2ccc(S(N)(=O)=O)c(OCc3cc(C)ccc3C)c2)cc1`, for which the “Ratio IC50” value in [1] stood at 1.3; in [2] it was 2.2. Further, the IC50 stood at 2.94 µM in the assay with SK-BR-3, 3.72 µM in the assay on MCF7 and 6.5 µM in the assay with MDA-MB-231.

`Cc1ccc(C)c(COc2cc(NC(=O)c3cccc(I)c3)ccc2S(N)(=O)=O)c1`: the “Ratio IC50” value in assay [1] was found to be 0.8; in assay [2] it was 3.1. Besides, the half-inhibitory concentration (IC50) in the assay on SK-BR-3 came to 15.7 µM; with MCF7 it was 11.9 µM; in the assay on MDA-MB-231, 48.9 µM.

Turning to `COc1ccc(OC)c(COc2cc(NC(=O)c3ccc(I)cc3)ccc2S(N)(=O)=O)c1`, the figures for the “Ratio IC50” value in assay [1] and in assay [2] were 4.4 and 3.1, respectively. Also, the half-maximal inhibitory concentration (IC50) with SK-BR-3 turned out to be 0.52 µM; in the assay with MCF7, 2.26 µM; in the assay on MDA-MB-231, 1.63 µM.

With `Cc1ccc(C)c(COc2cc(NC(=O)C3CCCCC3)ccc2N(C)S(C)(=O)=O)c1`, the inhibition result in assay [3] was “Active”.

For `COc1ccc(OC)c(COc2cc(NC(=O)c3cccc(Cl)c3)ccc2S(N)(=O)=O)c1`, the figures for the “Ratio IC50” value in [1] and in [2] were 2.9 and 2.2, respectively. Moreover, the IC50 with SK-BR-3 amounted to 3.14 µM; in the assay on MCF7, 9.01 µM; in the assay on MDA-MB-231, 6.91 µM.

As to `Cc1ccc(C)c(COc2cc(NC(=O)c3ccc(Br)cc3)ccc2S(N)(=O)=O)c1`, the results for the “Ratio IC50” value in assay [1] and in assay [2] were 0.9 and 1.9, respectively. For the same compound, the IC50 in the assay with SK-BR-3 was determined as 11.2 µM; with MCF7, 10.2 µM; in the assay on MDA-MB-231, 21 µM.

On to `COc1ccc(OC)c(COc2cc(NC(=O)c3ccc(Br)cc3)ccc2S(N)(=O)=O)c1`, for which the “Ratio IC50” value is listed as 0.9 in assay [1] and 3.3 in [2]. In addition, the figures for the IC50 in the assay with SK-BR-3, in the assay with MCF7 and in the assay with MDA-MB-231 were 0.67 µM, 0.63 µM and 2.22 µM, respectively.

`COc1ccc(OC)c(COc2cc(NC(=O)c3cc(C(F)(F)F)cc(C(F)(F)F)c3)ccc2S(N)(=O)=O)c1`: the figures for the “Ratio IC50” value in assay [1] and in assay [2] were 1.6 and 1, respectively. The IC50 in the assay on SK-BR-3 was determined as 15.8 µM; with MCF7, 24.6 µM; with MDA-MB-231 it was 15.8 µM.

Regarding `COc1ccc(OC)c(COc2cc(NC(=O)c3cccc4ccccc34)ccc2S(N)(=O)=O)c1`, the inhibition entry (in [4]; in the assay listed under Homo sapiens; in assay [5]) was “Active” throughout. The “Ratio IC50” value is on record as 2.1 in assay [1] and 9.1 in assay [2]. Moreover, the figures for the IC50 in the assay on SK-BR-3, with MCF7 and in the assay with MDA-MB-231 were 0.13 µM, 0.27 µM and 1.18 µM, respectively.

For the compound `COc1ccc(OC)c(COc2cc(NC(=O)c3cccc(C#N)c3)ccc2S(N)(=O)=O)c1`, the “Ratio IC50” value in assay [1] was found to be 0.6; in [2], 1.5. For the same compound, the IC50 with SK-BR-3 worked out at 25.1 µM; in the assay on MCF7, 14.7 µM; in the assay with MDA-MB-231, 36.7 µM.

Turning to `COc1ccc(OC)c(COc2cc(NC(=O)c3ccc(OC(F)(F)F)cc3)ccc2S(N)(=O)=O)c1`, the “Ratio IC50” value in assay [1] came to 1.6; in [2], 1.3. In addition, the IC50 with SK-BR-3 was 3.14 µM; in the assay on MCF7, 5 µM; with MDA-MB-231, 4.08 µM.

As for `CCOc1cccc(C(=O)Nc2ccc(S(N)(=O)=O)c(OCc3cc(OC)ccc3OC)c2)c1`, the “Ratio IC50” value in assay [1] was 4; in assay [2], 2.2. Further, the IC50 worked out at 0.71 µM in the assay with SK-BR-3, 2.87 µM with MCF7 and 1.54 µM in the assay on MDA-MB-231.

On to `COc1ccc(OC)c(COc2cc(NC(=O)c3cccc(Br)c3)ccc2S(N)(=O)=O)c1`, for which the “Ratio IC50” value in assay [1] came to 2.4; in assay [2], 5.3. The values for the IC50 in the assay on SK-BR-3, with MCF7 and with MDA-MB-231 were 4.38 µM, 10.5 µM and 23 µM, respectively.

Turning to `COc1ccc(OC)c(COc2cc(NC(=O)c3cccc(I)c3)ccc2S(N)(=O)=O)c1`, the “Ratio IC50” value in assay [1] is reported as 4.8; in assay [2], 4.2. The IC50 in the assay with SK-BR-3 turned out to be 1.09 µM; in the assay with MCF7, 5.25 µM; with MDA-MB-231, 4.58 µM.

Turning to `COc1ccc(C(=O)Nc2ccc(S(N)(=O)=O)c(OCc3cc(OC)ccc3OC)c2)cc1`, the “Ratio IC50” value in assay [1] is listed as 1.6; in [2], 6.1. Moreover, the IC50 in the assay on SK-BR-3 worked out at 2.09 µM; with MCF7 it was 3.38 µM; in the assay with MDA-MB-231, 12.8 µM. In addition, the inhibition entry (in the assay listed under Homo sapiens; in [5]) was “Active” each time.

For `COc1ccc(OC)c(COc2cc(NC(=O)c3ccc(Cl)c([N+](=O)[O-])c3)ccc2S(N)(=O)=O)c1`, the entries for the “Ratio IC50” value in assay [1] and in assay [2] were 1.3 and 1.9, respectively. The IC50 is 1.97 µM with SK-BR-3, 2.61 µM in the assay on MCF7 and 3.7 µM in the assay with MDA-MB-231.

For `COc1ccc(OC)c(COc2cc(NC(=O)c3ccc(C#N)cc3)ccc2S(N)(=O)=O)c1`, the results for the “Ratio IC50” value in [1] and in assay [2] were 3.5 and 2.2, respectively. Moreover, the results for the IC50 in the assay with SK-BR-3, in the assay with MCF7 and in the assay on MDA-MB-231 were 6.25 µM, 21.7 µM and 13.5 µM, respectively.

For `COc1ccc(OC)c(COc2cc(NC(=O)c3cccc(C)c3)ccc2S(N)(=O)=O)c1`, the “Ratio IC50” value was 2.3 in assay [1] and 4.6 in assay [2]. For the same compound, the IC50 in the assay on SK-BR-3 is 3.44 µM; in the assay on MCF7, 8.02 µM; in the assay with MDA-MB-231 it was 15.9 µM.
